pIC50: −log10 of the molar value.
What was measured:
[1] = molecular target: Protein kinase C beta type (Homo sapiens) (UniProt P05771); assay: Inhibition of PKCbeta2 at 10 uM
[2] = molecular target: Ephrin type-A receptor 5 (Homo sapiens) (UniProt P54756); assay: Inhibition of EPHA5 at 10 uM
[3] = molecular target: Calcium/calmodulin-dependent protein kinase type 1D (Homo sapiens) (UniProt Q8IU85); assay: Inhibition of CAMK1delta at 10 uM
[4] = molecular target: Mitogen-activated protein kinase kinase kinase 8 (Homo sapiens) (UniProt P41279); assay: Inhibition of COT at 10 uM
[5] = molecular target: Serine/threonine-protein kinase MARK2 (Homo sapiens) (UniProt Q7KZI7); assay: Inhibition of MARK2 at 10 uM
[6] = Inhibition of SRC N1 at 10 uM
[7] = molecular target: Ribosomal protein S6 kinase alpha-3 (Homo sapiens) (UniProt P51812); assay: Inhibition of RSK2 at 10 uM
[8] = molecular target: Serine/threonine-protein kinase PLK2 (Homo sapiens) (UniProt Q9NYY3); assay: Inhibition of PLK2 at 10 uM
[9] = molecular target: Inhibitor of nuclear factor kappa-B kinase subunit beta (Homo sapiens) (UniProt O14920); assay: Inhibition of IKK-beta at 10 uM
[10] = molecular target: G protein-coupled receptor kinase 6 (Homo sapiens) (UniProt P43250); assay: Inhibition of GRK6 at 10 uM
[11] = tested on: Platelet-derived growth factor receptor alpha (Homo sapiens), P16234 [V561D]; assay: Inhibition of PDGFRalpha V561D (mutant) at 10 uM
[12] = molecular target: Vascular endothelial growth factor receptor 3 (Homo sapiens) (UniProt P35916); assay: Inhibition of FLT4 at 10 uM
[13] = molecular target: Calcium/calmodulin-dependent protein kinase type II subunit delta (Homo sapiens) (UniProt Q13557); assay: Inhibition of CAMK2delta at 10 uM
[14] = molecular target: Serine/threonine-protein kinase TAO1 (Homo sapiens) (UniProt Q7L7X3); assay: Inhibition of TAO1 at 10 uM
[15] = molecular target: Ephrin type-B receptor 3 (Homo sapiens) (UniProt P54753); assay: Inhibition of EPHB3 at 10 uM
[16] = molecular target: Protein kinase C iota type (Homo sapiens) (UniProt P41743); assay: Inhibition of PKCiota at 10 uM
[17] = molecular target: T1, Mitogen-activated protein kinase 14 (Homo sapiens, UniProt Q16539); assay: Inhibition of p38alpha at 10 uM
[18] = tested on: Tyrosine-protein kinase ABL1 (Homo sapiens), P00519 [E255K]; assay: Inhibition of ABL1 E255K (mutant) at 10 uM
[19] = molecular target: T1, Mitogen-activated protein kinase 14; assay: Inhibition of p38alpha
[20] = molecular target: CDK9/cyclin T1 (Homo sapiens) (UniProt O60563+P50750); assay: Inhibition of CDK9/cyclin T1 at 10 uM; type: protein-complex assay
[21] = molecular target: Ephrin type-A receptor 3 (Homo sapiens) (UniProt P29320); assay: Inhibition of EPHA3 at 10 uM
[22] = molecular target: PAS domain-containing serine/threonine-protein kinase (Homo sapiens) (UniProt Q96RG2); assay: Inhibition of PASK at 10 uM
[23] = molecular target: Tyrosine-protein kinase Fgr (Homo sapiens) (UniProt P09769); assay: Inhibition of FGR at 10 uM
[24] = molecular target: Glycogen synthase kinase-3 alpha (Homo sapiens) (UniProt P49840); assay: Inhibition of GSK3alpha at 10 uM
[25] = molecular target: Casein kinase I isoform gamma-1 (Homo sapiens) (UniProt Q9HCP0); assay: Inhibition of CSNK1G1 at 10 uM
[26] = molecular target: Casein kinase II subunit alpha' (Homo sapiens) (UniProt P19784); assay: Inhibition of CK2alpha2 at 10 uM
[27] = molecular target: Serine/threonine-protein kinase 3 (Homo sapiens) (UniProt Q13188); assay: Inhibition of MST2 at 10 uM
[28] = molecular target: Serine/threonine-protein kinase D2 (Homo sapiens) (UniProt Q9BZL6); assay: Inhibition of PKD2 at 10 uM
[29] = molecular target: Ribosomal protein S6 kinase beta-1 (Homo sapiens) (UniProt P23443); assay: Inhibition of p70S6K at 10 uM
[30] = Metabolic stability in human liver microsomes assessed as compound remaining at 2 uM after 45 mins by LC/MS analysis; type: ADME, Microsome; conditions: read-out: Stability
[31] = molecular target: Myosin light chain kinase 2, skeletal/cardiac muscle (Homo sapiens) (UniProt Q9H1R3); assay: Inhibition of MYLK2 at 10 uM
[32] = molecular target: Protein kinase C beta type (Homo sapiens) (UniProt P05771); assay: Inhibition of PKCbeta1 at 10 uM
[33] = molecular target: Aurora kinase A (Homo sapiens) (UniProt O14965); assay: Inhibition of Aurora A at 10 uM
[34] = molecular target: Platelet-derived growth factor receptor alpha (Homo sapiens) (UniProt P16234); assay: Inhibition of PDGFRalpha at 10 uM
[35] = molecular target: Beta-adrenergic receptor kinase 1 (Homo sapiens) (UniProt P25098); assay: Inhibition of GRK2 at 10 uM
[36] = molecular target: Tyrosine-protein kinase Fes/Fps (Homo sapiens) (UniProt P07332); assay: Inhibition of FES at 10 uM
[37] = molecular target: Mitogen-activated protein kinase kinase kinase kinase 4 (Homo sapiens) (UniProt O95819); assay: Inhibition of HGK at 10 uM
[38] = molecular target: Macrophage-stimulating protein receptor (Homo sapiens) (UniProt Q04912); assay: Inhibition of RON at 10 uM
[39] = molecular target: Tyrosine-protein kinase Fer (Homo sapiens) (UniProt P16591); assay: Inhibition of FER at 10 uM
[40] = molecular target: Serine/threonine-protein kinase haspin (Homo sapiens) (UniProt Q8TF76); assay: Inhibition of GSG2 at 10 uM
[41] = molecular target: cGMP-dependent protein kinase 1 (Homo sapiens) (UniProt Q13976); assay: Inhibition of PRKG1 at 10 uM
[42] = molecular target: G protein-coupled receptor kinase 4 (Homo sapiens) (UniProt P32298); assay: Inhibition of GRK4 at 10 uM
Rattus norvegicus = assay: Antiinflammatory activity in Lewis rat assessed as inhibition of LPS-induced TNFalpha release at 5 mg/kg administered before LPS challenge and measured after 4 hrs by ELISA; type: functional
In short: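 Rat LPS challenge. The compound was given at –4 h relative to LPS, at the dose in mg/kg shown for each line. Read-out is percent inhibition of TNFα.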

[43] = molecular target: Inhibitor of nuclear factor kappa-B kinase subunit alpha (Homo sapiens) (UniProt O15111); assay: Inhibition of IKKalpha at 10 uM
[44] = molecular target: Tyrosine-protein kinase ITK/TSK (Homo sapiens) (UniProt Q08881); assay: Inhibition of ITK at 10 uM
[45] = molecular target: Proto-oncogene tyrosine-protein kinase Src (Homo sapiens) (UniProt P12931); assay: Inhibition of SRC at 10 uM
[46] = molecular target: Dual specificity tyrosine-phosphorylation-regulated kinase 4 (Homo sapiens) (UniProt Q9NR20); assay: Inhibition of DYRK4 at 10 uM

T1 sequence (Q16539 whole entry): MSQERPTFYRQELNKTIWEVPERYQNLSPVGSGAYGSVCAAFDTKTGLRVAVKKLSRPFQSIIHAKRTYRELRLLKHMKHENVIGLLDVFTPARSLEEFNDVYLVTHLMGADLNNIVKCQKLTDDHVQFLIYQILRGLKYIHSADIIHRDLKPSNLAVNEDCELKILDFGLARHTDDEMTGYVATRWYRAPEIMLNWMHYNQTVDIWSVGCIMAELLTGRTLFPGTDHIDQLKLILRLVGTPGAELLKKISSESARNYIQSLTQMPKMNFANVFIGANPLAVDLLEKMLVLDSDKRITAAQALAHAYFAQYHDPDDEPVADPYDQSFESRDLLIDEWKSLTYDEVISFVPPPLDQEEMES
Protein kinase C beta type (Homo sapiens), sequence (P05771 2-671 limits assumed): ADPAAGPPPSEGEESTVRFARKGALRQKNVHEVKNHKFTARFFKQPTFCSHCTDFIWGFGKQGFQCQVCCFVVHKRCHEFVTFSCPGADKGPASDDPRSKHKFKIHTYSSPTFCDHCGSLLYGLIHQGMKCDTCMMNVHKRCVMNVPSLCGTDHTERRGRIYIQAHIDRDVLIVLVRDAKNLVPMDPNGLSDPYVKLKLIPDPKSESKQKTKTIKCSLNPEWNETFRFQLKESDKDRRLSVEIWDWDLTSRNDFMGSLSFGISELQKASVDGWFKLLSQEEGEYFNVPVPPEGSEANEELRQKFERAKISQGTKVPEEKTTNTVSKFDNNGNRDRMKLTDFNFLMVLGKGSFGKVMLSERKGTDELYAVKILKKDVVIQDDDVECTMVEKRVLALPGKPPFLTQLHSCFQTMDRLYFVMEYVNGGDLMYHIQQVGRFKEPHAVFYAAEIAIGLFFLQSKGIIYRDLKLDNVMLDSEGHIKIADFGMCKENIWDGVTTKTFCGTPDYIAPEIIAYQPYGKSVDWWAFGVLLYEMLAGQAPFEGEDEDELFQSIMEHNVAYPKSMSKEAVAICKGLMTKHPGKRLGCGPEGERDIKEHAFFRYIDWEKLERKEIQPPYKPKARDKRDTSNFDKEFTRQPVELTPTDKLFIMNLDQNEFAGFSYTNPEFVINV
Inhibitor of nuclear factor kappa-B kinase subunit beta (Homo sapiens), sequence (O14920 whole entry): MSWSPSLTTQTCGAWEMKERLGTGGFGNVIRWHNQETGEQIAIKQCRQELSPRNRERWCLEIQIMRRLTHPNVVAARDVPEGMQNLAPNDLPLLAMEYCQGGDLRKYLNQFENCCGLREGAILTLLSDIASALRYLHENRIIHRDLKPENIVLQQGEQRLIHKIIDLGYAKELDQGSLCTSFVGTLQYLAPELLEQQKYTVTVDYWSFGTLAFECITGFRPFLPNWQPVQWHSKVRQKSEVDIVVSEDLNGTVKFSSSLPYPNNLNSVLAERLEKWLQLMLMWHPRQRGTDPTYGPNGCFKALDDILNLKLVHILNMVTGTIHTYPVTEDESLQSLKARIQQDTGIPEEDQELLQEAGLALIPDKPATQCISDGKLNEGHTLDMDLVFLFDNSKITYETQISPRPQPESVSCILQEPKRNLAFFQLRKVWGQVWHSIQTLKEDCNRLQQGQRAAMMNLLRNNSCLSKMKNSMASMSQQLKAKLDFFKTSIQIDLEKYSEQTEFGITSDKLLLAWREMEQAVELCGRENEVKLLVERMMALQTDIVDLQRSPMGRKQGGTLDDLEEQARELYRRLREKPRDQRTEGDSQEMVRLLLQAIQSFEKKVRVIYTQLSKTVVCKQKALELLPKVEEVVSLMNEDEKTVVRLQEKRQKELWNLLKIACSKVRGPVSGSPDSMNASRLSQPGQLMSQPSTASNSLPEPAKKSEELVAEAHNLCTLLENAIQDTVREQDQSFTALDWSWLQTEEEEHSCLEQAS
Protein kinase C iota type (Homo sapiens), sequence (P41743 whole entry): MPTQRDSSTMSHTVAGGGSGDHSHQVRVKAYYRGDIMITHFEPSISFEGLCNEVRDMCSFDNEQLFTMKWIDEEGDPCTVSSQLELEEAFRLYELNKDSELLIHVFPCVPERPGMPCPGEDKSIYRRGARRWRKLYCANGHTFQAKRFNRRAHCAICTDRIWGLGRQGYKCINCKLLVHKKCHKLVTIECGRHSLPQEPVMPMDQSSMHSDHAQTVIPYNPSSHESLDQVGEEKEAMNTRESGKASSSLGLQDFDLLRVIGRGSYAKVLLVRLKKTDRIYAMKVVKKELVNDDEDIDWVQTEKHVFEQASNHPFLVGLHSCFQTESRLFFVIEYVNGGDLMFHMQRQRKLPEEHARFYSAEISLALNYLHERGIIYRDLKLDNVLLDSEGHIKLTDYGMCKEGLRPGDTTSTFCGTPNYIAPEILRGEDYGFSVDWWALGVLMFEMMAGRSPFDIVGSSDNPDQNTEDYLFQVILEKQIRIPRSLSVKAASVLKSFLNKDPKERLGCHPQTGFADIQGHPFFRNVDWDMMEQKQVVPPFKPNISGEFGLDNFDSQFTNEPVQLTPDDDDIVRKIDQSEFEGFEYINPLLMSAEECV
Platelet-derived growth factor receptor alpha (Homo sapiens), P16234 [V561D], sequence (P16234 whole entry V561D): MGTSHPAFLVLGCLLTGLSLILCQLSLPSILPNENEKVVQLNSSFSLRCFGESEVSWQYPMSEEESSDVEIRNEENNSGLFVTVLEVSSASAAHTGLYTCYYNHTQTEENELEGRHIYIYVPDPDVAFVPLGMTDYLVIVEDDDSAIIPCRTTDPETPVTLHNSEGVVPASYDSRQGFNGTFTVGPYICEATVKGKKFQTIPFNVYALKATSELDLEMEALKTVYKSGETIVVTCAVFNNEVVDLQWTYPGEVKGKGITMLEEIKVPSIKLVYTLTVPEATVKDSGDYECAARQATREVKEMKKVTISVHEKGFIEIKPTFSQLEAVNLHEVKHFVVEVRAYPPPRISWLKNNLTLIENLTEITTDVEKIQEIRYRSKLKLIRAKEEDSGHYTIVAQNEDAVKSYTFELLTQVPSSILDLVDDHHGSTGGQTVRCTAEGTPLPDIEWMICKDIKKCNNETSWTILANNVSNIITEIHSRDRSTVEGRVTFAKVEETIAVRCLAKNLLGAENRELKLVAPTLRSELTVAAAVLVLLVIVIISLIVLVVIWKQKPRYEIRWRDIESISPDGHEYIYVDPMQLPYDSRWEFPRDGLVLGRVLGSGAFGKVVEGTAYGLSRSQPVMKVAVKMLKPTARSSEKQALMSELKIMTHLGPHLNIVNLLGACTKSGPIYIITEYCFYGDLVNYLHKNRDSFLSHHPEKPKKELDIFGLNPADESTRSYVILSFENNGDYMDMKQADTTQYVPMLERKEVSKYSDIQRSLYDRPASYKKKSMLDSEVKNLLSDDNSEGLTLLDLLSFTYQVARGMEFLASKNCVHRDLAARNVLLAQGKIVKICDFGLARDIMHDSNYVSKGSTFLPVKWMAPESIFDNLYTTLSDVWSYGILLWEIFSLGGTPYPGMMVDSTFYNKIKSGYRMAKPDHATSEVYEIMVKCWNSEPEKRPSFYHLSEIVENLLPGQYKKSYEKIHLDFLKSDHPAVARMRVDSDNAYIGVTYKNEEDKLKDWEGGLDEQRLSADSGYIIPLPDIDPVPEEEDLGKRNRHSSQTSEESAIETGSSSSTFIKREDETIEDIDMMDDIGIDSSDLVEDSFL
Tyrosine-protein kinase Fgr (Homo sapiens), sequence (P09769 2-529 limits assumed): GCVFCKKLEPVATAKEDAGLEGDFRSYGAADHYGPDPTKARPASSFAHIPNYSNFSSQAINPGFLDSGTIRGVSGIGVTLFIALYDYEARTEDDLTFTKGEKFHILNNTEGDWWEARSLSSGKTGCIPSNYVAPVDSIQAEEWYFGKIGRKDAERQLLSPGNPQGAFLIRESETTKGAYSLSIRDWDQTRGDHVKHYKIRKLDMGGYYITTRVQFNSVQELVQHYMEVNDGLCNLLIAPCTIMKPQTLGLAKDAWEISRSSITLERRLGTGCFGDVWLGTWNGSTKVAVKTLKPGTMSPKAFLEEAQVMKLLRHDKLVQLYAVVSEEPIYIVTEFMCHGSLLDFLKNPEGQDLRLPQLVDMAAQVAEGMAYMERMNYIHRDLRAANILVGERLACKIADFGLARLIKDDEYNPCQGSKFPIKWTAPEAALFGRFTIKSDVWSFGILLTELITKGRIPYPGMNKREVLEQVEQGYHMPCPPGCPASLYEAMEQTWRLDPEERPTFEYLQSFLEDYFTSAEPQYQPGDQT
G protein-coupled receptor kinase 4 (Homo sapiens), sequence (P32298 whole entry, looked up): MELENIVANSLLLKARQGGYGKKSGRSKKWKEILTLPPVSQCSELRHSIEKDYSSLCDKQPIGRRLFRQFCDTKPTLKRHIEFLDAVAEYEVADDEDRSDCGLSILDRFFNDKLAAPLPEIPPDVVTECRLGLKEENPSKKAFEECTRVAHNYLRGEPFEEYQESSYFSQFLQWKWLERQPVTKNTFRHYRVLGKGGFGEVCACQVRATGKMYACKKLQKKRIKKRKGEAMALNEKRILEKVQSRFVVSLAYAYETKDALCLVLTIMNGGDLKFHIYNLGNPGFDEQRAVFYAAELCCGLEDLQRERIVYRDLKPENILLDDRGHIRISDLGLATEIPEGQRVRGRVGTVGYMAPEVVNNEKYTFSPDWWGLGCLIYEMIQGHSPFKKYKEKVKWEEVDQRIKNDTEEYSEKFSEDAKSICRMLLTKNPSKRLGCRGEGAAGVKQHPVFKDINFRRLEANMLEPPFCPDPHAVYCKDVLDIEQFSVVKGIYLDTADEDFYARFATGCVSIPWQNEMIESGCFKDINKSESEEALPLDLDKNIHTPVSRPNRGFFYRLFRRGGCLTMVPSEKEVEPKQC
Mitogen-activated protein kinase kinase kinase 8 (Homo sapiens), sequence (P41279 whole entry): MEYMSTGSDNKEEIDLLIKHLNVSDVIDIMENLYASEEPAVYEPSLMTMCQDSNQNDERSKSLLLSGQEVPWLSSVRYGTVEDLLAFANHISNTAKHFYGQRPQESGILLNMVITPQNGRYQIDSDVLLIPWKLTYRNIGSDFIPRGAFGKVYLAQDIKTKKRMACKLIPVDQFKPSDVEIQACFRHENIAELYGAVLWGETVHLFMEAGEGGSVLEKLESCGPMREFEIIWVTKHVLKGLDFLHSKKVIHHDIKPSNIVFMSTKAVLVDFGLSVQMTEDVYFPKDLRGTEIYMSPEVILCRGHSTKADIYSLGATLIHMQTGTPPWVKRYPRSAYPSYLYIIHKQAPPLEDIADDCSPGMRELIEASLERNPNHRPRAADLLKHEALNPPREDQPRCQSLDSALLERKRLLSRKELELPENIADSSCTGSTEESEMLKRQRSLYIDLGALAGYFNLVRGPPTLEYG

## Cc1cc(OCc2ccc(F)cc2F)c(Br)c(=O)n1Cc1ccc(CN(C)C)cc1
[1]
  inhibition: < 50%
[2]
  inhibition: < 50%
[3]
  inhibition: < 50%
[4]
  inhibition: < 50%
[5]
  inhibition: < 50%
[6]
  inhibition: < 50%
[7]
  inhibition: < 50%
[8]
  inhibition: < 50%
[9]
  inhibition: < 50%
[10]
  inhibition: < 50%
[11]
  inhibition: < 50%
[12]
  inhibition: < 50%
[13]
  inhibition: < 50%
[14]
  inhibition: < 50%
[15]
  inhibition: < 50%
[16]
  inhibition: < 50%
[17]
  inhibition: 100%
[18]
  inhibition: < 50%
[19]
  pIC50: 7.23
[20]
  inhibition: < 50%
[21]
  inhibition: < 50%
[22]
  inhibition: < 50%
[23]
  inhibition: < 50%
[24]
  inhibition: < 50%
[25]
  inhibition: < 50%
[26]
  inhibition: < 50%
[27]
  inhibition: < 50%
[28]
  inhibition: < 50%
[29]
  inhibition: < 50%
[30]
  remaining at 0.75 h, 2 µM: 57%
[31]
  inhibition: < 50%
[32]
  inhibition: < 50%
[33]
  inhibition: < 50%
[34]
  inhibition: < 50%
[35]
  inhibition: < 50%
[36]
  inhibition: < 50%
[37]
  inhibition: < 50%
[38]
  inhibition: < 50%
[39]
  inhibition: < 50%
[40]
  inhibition: < 50%
[41]
  inhibition: < 50%
[42]
  inhibition: < 50%
Rattus norvegicus
  inhibition in vivo at 5 mg/kg: 87%
[43]
  inhibition: < 50%
[44]
  inhibition: < 50%
[45]
  inhibition: < 50%
[46]
  inhibition: < 50%

Source: ChEMBL document CHEMBL1154277, “Discovery of N-substituted pyridinones as potent and selective inhibitors of p38 kinase” (Bioorg Med Chem Lett, 2009)
